Source: ChEMBL document CHEMBL1124491, “Folate analogues. 31. Synthesis of the reduced derivatives of 11-deazahomofolic acid, 10-methyl-11-deazahomofolic acid, and their evaluation as inhibitors of glycinamide ribonucleotide formyltransferase” (J Med Chem, 1989)

Columns and labels:
Enterococcus faecium = experiment: Inhibition of the growth of Streptococcus faecium; type: functional, organism-based
Method in brief: (§1)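 Bacterial growth inhibition with folate at 1 ng/mL in the medium. Reported as IC50.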

Lacticaseibacillus casei = experiment: Inhibition of the growth of Lactobacillus casei; type: functional, organism-based; method in brief: as §1
[1] = biological target: T1, Trifunctional purine biosynthetic protein adenosine-3 (Mus musculus, UniProt Q64737); experiment: Inhibition of the GAR transformylase in L1210
T1 sequence (Q64737 whole entry): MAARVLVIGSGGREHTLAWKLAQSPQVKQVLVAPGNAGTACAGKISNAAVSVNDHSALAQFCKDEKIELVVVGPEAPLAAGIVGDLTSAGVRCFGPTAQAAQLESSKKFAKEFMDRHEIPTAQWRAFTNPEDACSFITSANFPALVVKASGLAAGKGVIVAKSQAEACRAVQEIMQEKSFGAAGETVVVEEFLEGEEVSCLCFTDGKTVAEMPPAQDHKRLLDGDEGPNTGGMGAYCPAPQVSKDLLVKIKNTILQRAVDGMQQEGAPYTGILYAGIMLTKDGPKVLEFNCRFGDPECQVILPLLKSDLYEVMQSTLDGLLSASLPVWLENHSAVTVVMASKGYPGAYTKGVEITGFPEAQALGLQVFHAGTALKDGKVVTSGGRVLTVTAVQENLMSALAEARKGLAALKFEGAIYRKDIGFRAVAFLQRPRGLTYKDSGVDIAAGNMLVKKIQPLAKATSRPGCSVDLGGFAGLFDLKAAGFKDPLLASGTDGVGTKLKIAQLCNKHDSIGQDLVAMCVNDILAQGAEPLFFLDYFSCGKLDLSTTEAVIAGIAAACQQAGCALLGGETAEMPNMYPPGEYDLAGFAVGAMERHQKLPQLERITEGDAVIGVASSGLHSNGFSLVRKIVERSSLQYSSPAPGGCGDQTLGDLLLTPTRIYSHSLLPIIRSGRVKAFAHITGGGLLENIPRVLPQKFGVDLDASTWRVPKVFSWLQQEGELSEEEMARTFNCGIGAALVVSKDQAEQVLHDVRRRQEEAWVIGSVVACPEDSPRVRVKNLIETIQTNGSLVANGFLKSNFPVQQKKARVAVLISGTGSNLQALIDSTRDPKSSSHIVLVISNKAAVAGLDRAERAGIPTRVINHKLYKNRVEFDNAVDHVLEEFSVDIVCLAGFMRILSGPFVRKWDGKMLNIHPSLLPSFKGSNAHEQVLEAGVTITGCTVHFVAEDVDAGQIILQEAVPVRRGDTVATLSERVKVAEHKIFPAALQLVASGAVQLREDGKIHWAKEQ

MCF7 = experiment: Inhibition of the growth of MCF-7 human breast adenocarcinoma cells; type: functional, cell-based
Method in brief: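 MCF-7 cells grown as monolayers in RPMI 1640 with 10% dialyzed heat-inactivated fetal calf serum. 10 nM calcium leucovorin replaced folic acid as the folate source. Cells were seeded at 7.5 × 10⁴ cells/mL. The result is reported as IC50.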

[2] = biological target: T2, Trifunctional purine biosynthetic protein adenosine-3 (Homo sapiens, UniProt P22102); experiment: Inhibition of the GAR transformylase in MOLT-4 human leukemia cells
T2 sequence (P22102 whole entry): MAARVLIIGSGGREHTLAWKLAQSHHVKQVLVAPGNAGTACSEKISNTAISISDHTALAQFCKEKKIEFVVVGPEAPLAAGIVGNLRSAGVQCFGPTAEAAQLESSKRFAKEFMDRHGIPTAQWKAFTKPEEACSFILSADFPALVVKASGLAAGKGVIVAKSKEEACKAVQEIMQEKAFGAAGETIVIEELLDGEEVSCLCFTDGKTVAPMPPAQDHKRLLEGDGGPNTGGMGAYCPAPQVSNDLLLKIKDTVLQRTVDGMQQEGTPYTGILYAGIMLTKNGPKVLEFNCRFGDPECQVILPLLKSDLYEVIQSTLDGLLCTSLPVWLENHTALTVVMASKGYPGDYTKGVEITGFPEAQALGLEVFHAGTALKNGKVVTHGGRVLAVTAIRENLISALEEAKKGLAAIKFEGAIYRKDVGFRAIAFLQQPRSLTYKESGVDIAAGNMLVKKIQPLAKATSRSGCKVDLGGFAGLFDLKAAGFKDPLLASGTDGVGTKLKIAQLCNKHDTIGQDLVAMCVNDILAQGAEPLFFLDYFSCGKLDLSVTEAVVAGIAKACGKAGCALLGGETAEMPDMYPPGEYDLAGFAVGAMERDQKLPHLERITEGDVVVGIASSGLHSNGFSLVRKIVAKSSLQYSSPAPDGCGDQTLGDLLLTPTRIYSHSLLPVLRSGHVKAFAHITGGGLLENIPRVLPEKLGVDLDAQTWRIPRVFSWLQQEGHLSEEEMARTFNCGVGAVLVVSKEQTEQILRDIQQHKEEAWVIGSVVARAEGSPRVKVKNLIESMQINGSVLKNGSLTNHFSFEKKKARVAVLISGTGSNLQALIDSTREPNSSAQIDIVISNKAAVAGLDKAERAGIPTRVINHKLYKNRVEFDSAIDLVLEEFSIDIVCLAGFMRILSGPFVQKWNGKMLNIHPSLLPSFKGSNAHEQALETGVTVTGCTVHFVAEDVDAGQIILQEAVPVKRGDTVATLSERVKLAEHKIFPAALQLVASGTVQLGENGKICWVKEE

MOLT-4 = experiment: Inhibition of the growth of MOLT-4 human leukemia cells; type: functional, cell-based
Method in brief: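 MOLT-4 cells grown in suspension in RPMI 1640 with 10% dialyzed fetal calf serum. 10 nM calcium leucovorin replaced folic acid as the folate source. The result is reported as IC50.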

[3] = biological target: T1, Trifunctional purine biosynthetic protein adenosine-3; experiment: Inhibition of the GAR formyl transferase in L1210
Method in brief: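 GAR formyltransferase activity in L1210 cell extract, run at 30 °C in 50 mM Tris-HCl, pH 7.5. Substrates were (6R)-10-formyltetrahydrofolate at 60 μM and glycylamide ribonucleotide at 0.24 mM. The result is reported as IC50.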

SMILES: CC(Cc1ccc(C(=O)NC(CCC(=O)O)C(=O)O)cc1)Cc1cnc2nc(N)nc(O)c2n1 (stereo not drawn)
- IC50 (Enterococcus faecium): 250 nM
- IC50 (Lacticaseibacillus casei): 4000 nM

SMILES: CC(CC1=Nc2c(O)nc(N)nc2NC1)Cc1ccc(C(=O)NC(CCC(=O)O)C(=O)O)cc1 (stereo not drawn)
- IC50 (Enterococcus faecium): 40 nM
- IC50 (Lacticaseibacillus casei): 1700 nM

SMILES: CC(Cc1ccc(C(=O)NC(CCC(=O)O)C(=O)O)cc1)CC1CNc2nc(N)nc(O)c2N1 (stereo not drawn)
- IC50 (Enterococcus faecium): 128 nM
- IC50 (Lacticaseibacillus casei): 3800 nM

SMILES: Nc1nc(O)c2c(n1)NC[C@H](CCNc1ccc(C(=O)NC(CCC(=O)O)C(=O)O)cc1)N2 (stereo partly drawn) [TETRAHYDROHOMOFOLATE]
- IC50 [1]: > 0.02 nM

SMILES: Nc1nc2c(c(=O)[nH]1)NC(CCCc1ccc(C(=O)NC(CCC(=O)O)C(=O)O)cc1)CN2 (stereo not drawn)
- IC50 (MCF7): 4500 nM
- IC50 [1]: 0.018 nM
- IC50 (Enterococcus faecium): 30 nM
- IC50 [2]: 0.014 nM
- IC50 (MOLT-4): 3400 nM
- IC50 (Lacticaseibacillus casei): 540 nM

SMILES: CN(Cc1cnc2nc(N)nc(N)c2n1)c1ccc(C(=O)N[C@@H](CCC(=O)O)C(=O)O)cc1 [METHOTREXATE]
- IC50 (Enterococcus faecium): 0.9 nM
- IC50 (Lacticaseibacillus casei): 0.02 nM

SMILES: Nc1nc(O)c2nc(CCCc3ccc(C(=O)NC(CCC(=O)O)C(=O)O)cc3)cnc2n1 (stereo not drawn)
- IC50 (Enterococcus faecium): 120 nM
- IC50 (Lacticaseibacillus casei): 2200 nM
- IC50 [3]: > 2500 nM
